Reference: the array DNA melting data of Ke et al. (doi:10.1101/2024.01.08.574731)

Legend:
[1] = folding enthalpy; higher = less favourable; fluorescence melt of hairpins on a sequencing array, two-state fit; settings: sodium 0.088 M
In short: (§1)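 To match UV melts, fitted temperatures were raised by 9.35 °C. These fits were bootstrapped two-state models that gave melting temperature and folding enthalpy, combined by inverse variance over four replicates. The input was normalised Cy3 fluorescence of library hairpins with annealed Cy3 and quencher oligos on a sequenced MiSeq flow cell, imaged in 50 mM Na-HEPES pH 8.0, 25 mM NaCl in 2.5 °C steps up to 60 °C.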

[2] = melting temperature; fluorescence melt of hairpins on a sequencing array, two-state fit, raised by 9.35 °C to match UV melts; settings: sodium 0.088 M
In short: as §1

Sequence	folding enthalpy [1]	Tm [2]
GTAGTGCCGAAAGGCTAC (((..(((....))))))	-9.39 kcal/mol	36.2 °C
ACACTGAAAAGTGT (((((....)))))	-23.4 kcal/mol	47.4 °C
CGATTCGGAAACGACTCG (((.(((....))).)))	-37.8 kcal/mol	42.6 °C
GTACTAGAAATAGTAC ((((((....))))))	-27.2 kcal/mol	42.4 °C
GGGAGTTCGAAAGAACCC (((..(((....))))))	-18.2 kcal/mol	47.9 °C
GAATACGGAAACGTGTTC (((.(((....))).)))	-33.2 kcal/mol	47.1 °C
GTCAGTACGAAAGTAGAC (((..(((....))))))	-17.2 kcal/mol	31 °C
GTGATCGGAAACGACCAC (((.(((....))).)))	-42 kcal/mol	47.6 °C
GCGCTCGAAAGAGGCGC ((((((....))).)))	-29.2 kcal/mol	67.4 °C
GTATCCGAAAGGATAC ((((((....))))))	-35.1 kcal/mol	65.8 °C
GCGATCACGAAAGTGCGC (((..(((....))))))	-20.9 kcal/mol	48.7 °C
GCAGCCGGAAACGACCGC ((.(.((....)).).))	-20.9 kcal/mol	31.2 °C
GCACCAGGAAACCGGTGC (((((.(....).)))))	-42.4 kcal/mol	58.3 °C
GCCAGGCGAAAGCCGTGC ((..(((....)))..))	-13.6 kcal/mol	50 °C
GATCCAGCGATGGATC ((((((....))))))	-42.4 kcal/mol	55.6 °C
GATCGACACTTCGATC ((((((....))))))	-48.6 kcal/mol	53.4 °C
GCACGCACGAAAGTGTGC (((..(((....))))))	-23.2 kcal/mol	52.6 °C
GATTTTGGAAACGAAATC (((((.(....).)))))	-34.9 kcal/mol	39.6 °C
GGGTGAGGAAACCCACCC (((((.(....).)))))	-50.9 kcal/mol	51.7 °C
CGCGCGGAAACGCTGGCG ((((((....)))..)))	-29.6 kcal/mol	53.7 °C
GCGAAGCGAAAGCATCGC ((((.((....)).))))	-17.4 kcal/mol	61.1 °C
GTGGTAGGAAACTGCCAC ((((.((....)).))))	-50 kcal/mol	54.1 °C
GCGGAGTACCGC ((((....))))	-24.2 kcal/mol	55.9 °C
GGTCGGCGAAAGCCCACC (((.(((....))).)))	-21.7 kcal/mol	46.9 °C

Sequence	folding enthalpy [1]	Tm [2]
GTGAACGGAAACGTTTAC ((.((((....)))).))	-29.6 kcal/mol	46.9 °C
GACCACGAAAGTGCGGTC ((((((....)))..)))	-19.3 kcal/mol	43.2 °C
GGGCTGACGAAAGTCCCC (((..(((....))))))	-18.1 kcal/mol	42.8 °C
GTTAGCGAAAGCTATAAC ((((((....)))..)))	-12.7 kcal/mol	31.4 °C
GATCCGAGCACGGATC ((((((....))))))	-38.2 kcal/mol	58.5 °C
GAATGAGGAAACTCGTTC (((.(((....))).)))	-32.3 kcal/mol	43.9 °C
GAAACAGGAAACTGTTCC (.(((((....))))).)	-14.9 kcal/mol	35.3 °C
GGGTGCGCGAAAGCGCCC (((..(((....))))))	-10.8 kcal/mol	55.5 °C
GATCAGTTCGCTGATC ((((((....))))))	-44.9 kcal/mol	54.1 °C
GATCCAAAATGGATC ((((((...))))))	-31.5 kcal/mol	48.9 °C
GTGGTGCGAAAGCACAC (((.(((....))))))	-11.5 kcal/mol	53.8 °C
GTTACCGAAAGGTAAC ((((((....))))))	-34.6 kcal/mol	66.4 °C
GCTATCGGAAACGATAGC (((((((....)))))))	-52.4 kcal/mol	64.3 °C
GTGCAAGGAAACTTGTGC (..((((....))))..)	-22.4 kcal/mol	37.4 °C
GTGTGTGGAAACACATGC (..((((....))))..)	-18.8 kcal/mol	49.6 °C
GATCAGACCTCTGATC ((((((....))))))	-40.6 kcal/mol	48.4 °C
GGATATGGAAACATGTCC (((.(((....))).)))	-30.4 kcal/mol	45.3 °C
GATCCACGCTGGATC ((((((...))))))	-31.3 kcal/mol	51.6 °C
GCGGGTCCCGC ((((...))))	-28.1 kcal/mol	56.4 °C
GCGGAGCTCCGC ((((....))))	-20.9 kcal/mol	55.2 °C
GCTTTCGGAAACGAAAAC (.(((((....))))).)	-22.4 kcal/mol	36.4 °C
GATCGAACGTCGATC ((((((...))))))	-34.9 kcal/mol	49.3 °C
GTCTACGAAAGTACTGAC ((((((....)))..)))	-10.8 kcal/mol	28.9 °C
GATCCAGAGTGGATC ((((((...))))))	-31.3 kcal/mol	48.8 °C

Sequence	folding enthalpy [1]	Tm [2]
GGTATCGCGAAAGCGACC (((..(((....))))))	-9.09 kcal/mol	31.7 °C
GAAACCGAAAGGTATTTC ((((((....)))..)))	-12.4 kcal/mol	26.6 °C
GATCATAAACATGATC ((((((....))))))	-31 kcal/mol	43.1 °C
GATCCGTAAGCGGATC ((((((....))))))	-35.3 kcal/mol	59.3 °C
GATCTACCAATAGATC ((((((....))))))	-25.6 kcal/mol	38.1 °C
GATCATTCTAATGATC ((((((....))))))	-31.9 kcal/mol	49.4 °C
GCTAACGGAAACGTTAAC (.(((((....))))).)	-16.1 kcal/mol	34.8 °C
GGGACTGGAAACGGTCCC (((((.(....).)))))	-44.6 kcal/mol	57.6 °C
GTTTCCGAAAGGATTAAC ((((((....)))..)))	-11.6 kcal/mol	28.6 °C
GTTTGTGGAAACACAGAC ((.((((....)))).))	-23.6 kcal/mol	43.9 °C
GATCTTCCGGAAGATC ((((((....))))))	-55.2 kcal/mol	53.1 °C
GCAGATGGAAACATCTAC (.(((((....))))).)	-19.1 kcal/mol	34.7 °C
GGTAGCGGAAACGTTACC ((((.((....)).))))	-32.4 kcal/mol	50.4 °C
GAACACGAAAGTGGGTTC ((((((....)))..)))	-16.4 kcal/mol	37.1 °C
GGAAGCGGAAACGCTTTC (.(((((....))))).)	-21.2 kcal/mol	53.7 °C
GGTCAGGCGAAAGCCACC (((..(((....))))))	-11.2 kcal/mol	35.6 °C
GATCTCCGCTGAGATC ((((((....))))))	-32.5 kcal/mol	53.1 °C
GCAACTACGAAAGTATGC (((..(((....))))))	-16.5 kcal/mol	32.1 °C
GATCGAATGGTCGATC ((((((....))))))	-20.2 kcal/mol	51.4 °C
GGTAGGGGAAACCCCACC (((.(((....))).)))	-23.7 kcal/mol	46.2 °C
GAGTCGCCGAAAGGCCTC (((..(((....))))))	-12.2 kcal/mol	29.3 °C
GCTGCCGAAAGGCACAGC ((((((....)))..)))	-13.4 kcal/mol	48.2 °C
GATCGGGACCCCGATC ((((((....))))))	-39.4 kcal/mol	62.4 °C
GCTTGCGAAAGCAGAAGC ((((((....)))..)))	-21.7 kcal/mol	47.2 °C

Sequence	folding enthalpy [1]	Tm [2]
GGGTTCTCGAAAGAGCCC (((..(((....))))))	-26.5 kcal/mol	48.1 °C
GACGCCGGAAACGACGCC (.((.((....)).)).)	-21.7 kcal/mol	39.7 °C
TTCCTGAAAAGGAA (((((....)))))	-15 kcal/mol	39.9 °C
GGCCACGAAAGTGCAGCC ((((((....)))..)))	-19.9 kcal/mol	49.9 °C
GCACTGGCGAAAGCCTGC (((..(((....))))))	-12.1 kcal/mol	44.3 °C
GATCGCACGGGCGATC ((((((....))))))	-30.9 kcal/mol	67.1 °C
GCGATCCCTCGC ((((....))))	-24.1 kcal/mol	49.8 °C
GCCCTAGGAAACTAGAGC ((.((((....)))).))	-25 kcal/mol	34.3 °C
GGTACAGGAAACTGCACC (((.(((....))).)))	-32.5 kcal/mol	44.2 °C
GATCATGGAATGATC ((((((...))))))	-39.3 kcal/mol	56.5 °C
GTTGCCACGAAAGTGAAC (((..(((....))))))	-11.8 kcal/mol	30.6 °C
GGCGGGCCGAAAGGCGCC (((..(((....))))))	-13.2 kcal/mol	62.3 °C
GGAGTCCCGAAAGGGTCC (((..(((....))))))	-12.4 kcal/mol	34 °C
GATCAATATCTTGATC ((((((....))))))	-30.6 kcal/mol	42.6 °C
GAGGGCCGAAAGGCTCTC (((.(((....))).)))	-30.6 kcal/mol	67 °C
GAGGTGGGAAACCACTTC ((.((((....)))).))	-21.4 kcal/mol	46 °C
GCCATCGAAAGATCGGGC ((((((....)))..)))	-25.1 kcal/mol	41.6 °C
GATTGGGGAAACCCAGTC ((.((((....)))).))	-24.4 kcal/mol	44.7 °C
GCGGTCTCCCGC ((((....))))	-33.4 kcal/mol	55.5 °C
GATCGAATTGTCGATC ((((((....))))))	-41.9 kcal/mol	50 °C
GGGTATGGAAACACACCC ((((.((....)).))))	-29.8 kcal/mol	42.8 °C
